Measured values as given in ChEMBL document CHEMBL1158813, “Diastereomeric quinolinone alkaloids from the marine-derived fungus Penicillium janczewskii” (2005).

What was measured:
Format in all cases: functional
Details in all cases: read-out: Activity
HT-29 = experiment: Cytotoxicity against human HT-29 cells assessed as cell viability at 10 ug/mL by SRB assay
Procedure, shortened: (§1)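 SRB assay. Cells were plated at 5000–10 000 cells/well, depending on doubling time, and grown 24 h before compound addition. Compounds were dissolved in MeOH or DMSO and tested at 1 µg per 100 µL well (10 µg/mL) in complete medium for 48 h. Cells were fixed with cold TCA for 30 min on ice, at 10% final for adherent cells and 16% for suspension cells. Plates were stained with 0.4% SRB in 1% acetic acid for 10 min at room temperature, dye was solubilized in 10 mM Tris/KOH pH 10.5, and A550 was read.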

SK-OV-3 = experiment: Cytotoxicity against human SKOV3 cells assessed as cell viability at 10 ug/mL by SRB assay; procedure, shortened: as §1
SK-MEL-2 = experiment: Cytotoxicity against human SK-MEL-2 cells assessed as cell viability at 10 ug/mL by SRB assay; procedure, shortened: as §1
MDA-MB-231 = experiment: Cytotoxicity against human MDA-MB-231 cells assessed as cell viability at 10 ug/mL by SRB assay; procedure, shortened: as §1
DU-145 = experiment: Cytotoxicity against human DU145 cells assessed as cell viability at 10 ug/mL by SRB assay; procedure, shortened: as §1
CAKI-1 = experiment: Cytotoxicity against human Caki1 cells assessed as cell viability at 10 ug/mL by SRB assay; procedure, shortened: as §1
K562 = experiment: Cytotoxicity against human K562 cells assessed as cell viability at 10 ug/mL by SRB assay; procedure, shortened: as §1
A549 = experiment: Cytotoxicity against human A549 cells assessed as cell viability at 10 ug/mL by SRB assay; procedure, shortened: as §1

Compound	viability at 10 µg/mL (HT-29) [%]	viability at 10 µg/mL (SK-OV-3) [%]	viability at 10 µg/mL (SK-MEL-2) [%]	viability at 10 µg/mL (MDA-MB-231) [%]	viability at 10 µg/mL (DU-145) [%]	viability at 10 µg/mL (CAKI-1) [%]	viability at 10 µg/mL (K562) [%]	viability at 10 µg/mL (A549) [%]
COc1ccc([C@@]2(O)c3ccccc3NC(=O)[C@H]2O)cc1	58.8	44.6	55.2	52.9	50.6	80.3	52.4	56.3
COc1ccc([C@@]2(O)c3c(ccc(CC=C(C)C)c3O)NC(=O)[C@@H]2OC)cc1 [PENIPREQUINOLONE]	4	20.2		8.4	30.8			
COc1ccc([C@@]2(O)c3ccccc3NC(=O)[C@@H]2O)cc1	32.8	8.1	39	31.8	48.4	65.1	36.6	56.8
